HUVEC inhibit – human endothelial cell proliferation inhibition. HUVEC proliferation, CellTiter-Glo luminescence, 72 h; hits give low values. viability, % at 10 µM (by protocol). 86,000 tested, 1.1% active. AID 648;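 active = viability at or below 30%; inactive = viability above 30%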
Ecoli tolC – E. coli tolC mutant growth inhibition. E. coli BW25113 tolC mutant growth, OD615. growth inhibition, % at 10 µM (by protocol). 65,000 tested, 2.2% active;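 active = growth inhibition at or above a cutoff equal to the mean over every tested compound plus 3 SD, cut at about 60% in these data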;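 also: growth measured after 20 h incubation at 37 °C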
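Doses: one dose of 10 µM final / Material: E. coli BW25113 ΔtolC::kan, tolC deletion mutant strain / Buffer or medium: LB with kanamycin 50 µg/mL / Evaluation: percent growth inhibition / Detection: optical density read at 615 nm / Incubation: 37 °C, 20 h exposure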
H69AR inhibit – blocks growth of human H69AR lung tumor cells; H69AR lung tumor viability, ATP luminescence, 72 h; hits give low values; 85,000 tested, 6% active; viability, % at 10 µM;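 active = viability at or below 40%; inactive = viability above 40%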;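 also: multidrug resistant small cell line overexpressing MRP-1 efflux transporter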
Jurkat tox 60K – reduces viability or proliferation of Jurkat cells; Jurkat E6.1 viability, ATP luminescence, 48 h; inhibition, % at 4 µM; 56,000 tested, 1.2% active; AID 463;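 active = inhibition above the mean inhibition of all tested compounds plus 3 SD, cut at about 28% in these data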
E coli WT exp – blocks growth of wild type E. coli BW25113. OD600 absorbance. growth inhibition, % at 100 µM. 98,000 tested, 0.15% active. AID 710;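 active = growth inhibition above about 50% at one test dose, limit read from the data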;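 also: growth measured after 20 h incubation at 37 °C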
Lung fibro prol – blocks proliferation of human lung fibroblasts; LL 47 human lung fibroblast viability, ATP luminescence; hits give low values; viability, % at 10 µM; 85,000 tested, 1.1% active;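 active = viability at or below 50% in the single dose screen; inactive = viability above 50%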;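 also: compound exposure lasted 72 h before the ATP readout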
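Signal: luminescent ATP detection, CellTiter-Glo; assay system: LL 47 human lung fibroblasts; input: 1,150 cells/well; incubation: overnight cell rest, 72 h compound treatment at 37 °C; measure: % viability versus median cells-only luminescence; medium: IMEM growth medium with 15% fetal bovine serum; dosing: compound addition at 0.1% DMSO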
Each line names hits and unclear results; the compound was inactive in the other large screens. Hits are enriched below; roughly 6.4% of the tested compounds scored in any of these assays.

CCN(CC)C(=O)CSc1nc2ccccc2c(=O)n1CCC(=O)NCc1ccc(F)cc1	none
CC(C)(C)c1nnc2sc(SCC(=O)N3CCCc4ccccc43)nn2c1=O	H69AR inhibit 17
COCCn1c(=S)[nH]c2cc(C(=O)N3CCN(c4ccccc4OC)CC3)ccc2c1=O	none (no result: Jurkat tox 60K)
Cn1cc(/C(Cc2ccccc2)=N\O)c2ccccc21	Jurkat tox 60K 59
Cn1c(N2CCCC2)nc2c1c(=O)n(Cc1ccc(F)cc1)c(=O)n2C	none (no result: Lung fibro prol)
Cc1nnc(SCc2cc(=O)[nH]c(N3CCCCC3)n2)s1	none (no result: E coli WT exp)
Cc1c(/C=N/n2cnnc2)c2ccccc2n1CCOc1ccccc1	H69AR inhibit 32.3 (no result: Lung fibro prol)
Oc1c(C(c2cccs2)N2CCOCC2)sc2ncnn12 (stereo not drawn)	none
CN1CCCN(C(c2ccccc2)c2ccc(Cl)cc2)CC1 (stereo not drawn)	H69AR inhibit 25 (no result: Jurkat tox 60K, E coli WT exp)
COc1cccc(NC2c3ccccc3C(=O)N2Cc2ccco2)c1 (stereo not drawn)	none
Cc1cccc(NC(=O)Cn2c(=O)oc3ccccc32)c1	none (no result: HUVEC inhibit, H69AR inhibit, Lung fibro prol)
Cc1ccc2[nH]c(=O)c(CN(CCCN3CCOCC3)Cc3nnnn3C3CCCC3)cc2c1	none
C=C(C)C1CCC(C)=C1COC(=O)Nc1ccccc1 (stereo not drawn)	Ecoli tolC 77.7 (no result: HUVEC inhibit, H69AR inhibit, Lung fibro prol)
CCc1ccc(C(=O)COc2ccc(NC(C)=O)cc2)cc1	none (no result: HUVEC inhibit, Ecoli tolC, H69AR inhibit, Jurkat tox 60K, Lung fibro prol)
CCOC(=O)C1CCN(C(=O)Nc2ccc3nc(-c4ccco4)c(-c4ccco4)nc3c2)CC1	H69AR inhibit 38 (no result: Jurkat tox 60K)
COc1ccc(C(=O)/C=C/c2ccccc2C(F)(F)F)cc1	none (no result: HUVEC inhibit, Ecoli tolC, H69AR inhibit, Jurkat tox 60K, Lung fibro prol)
N#Cc1c(N2CCCC(O)C2)nc(N)c2c(N)nc3c(c12)CC(=O)N3C12CC3CC(CC(C3)C1)C2 (stereo not drawn)	HUVEC inhibit 16, H69AR inhibit 3.3 (no result: Ecoli tolC, Jurkat tox 60K)
Oc1ccc(Nc2nc(N3CCCC3)c3ccccc3n2)cc1	H69AR inhibit 0.7, Lung fibro prol 2.5
Clc1ncnc2scc(C3COc4ccccc4O3)c12 (stereo not drawn)	H69AR inhibit 7.0 (no result: Ecoli tolC, Jurkat tox 60K, E coli WT exp)
O=C(COC(=O)C1(c2ccc(F)cc2)CCCC1)NC1CC1	none (no result: HUVEC inhibit, Ecoli tolC, H69AR inhibit, Jurkat tox 60K, Lung fibro prol)
Oc1c(C(c2cccs2)N2CCN(c3cccc(Cl)c3)CC2)sc2ncnn12 (stereo not drawn)	Ecoli tolC 100
O=C(Nc1ccccc1)Nc1ccc(C(=O)N2CCOCC2)cc1	none (no result: Ecoli tolC, Jurkat tox 60K)
Cc1ccc(O)c(CNc2ccccn2)c1	none (no result: H69AR inhibit)
CCOC(=O)C(C)Oc1cccc2c(=O)n(CC(=O)NCc3ccco3)ccc12 (stereo not drawn)	Jurkat tox 60K 96 (no result: HUVEC inhibit, H69AR inhibit, Lung fibro prol)
CCCCC(CCCC)=N/N=C/c1c(O)n(CC)c2cc(C3=NNC(=O)CC3)ccc12	H69AR inhibit 33 (no result: Ecoli tolC, Jurkat tox 60K, E coli WT exp)
CCCn1c(-c2ccc(OC)cc2)nc2nc3ccccc3nc21	none
CCN(Cc1ccccc1)Cc1cccc([N+](=O)[O-])c1	none (no result: HUVEC inhibit, Ecoli tolC, H69AR inhibit, Jurkat tox 60K, Lung fibro prol)
O=C(c1ccc2c(=O)n(C3CCCC3)c(=S)[nH]c2c1)N1CCN(C2CCCCC2)CC1	Ecoli tolC 68
CC(C)(C)c1ccc(C(=O)C=[N+]=[N-])cc1	none (no result: Jurkat tox 60K)
COc1ccc(-n2nnnc2-c2cn(C)nc2C(F)(F)F)cc1	none (no result: HUVEC inhibit, Ecoli tolC, H69AR inhibit, Jurkat tox 60K, Lung fibro prol)
Cc1cc(N=Cc2c(O)n(-c3ccc4c(c3)OCO4)c(=O)c3ccccc23)ccn1	H69AR inhibit 21.3
Cc1ccc(OCc2nc(C#N)c(NCc3ccc4c(c3)OCO4)o2)cc1	Ecoli tolC 81 (no result: Jurkat tox 60K)
CCOC(=O)N1CCN(C(=O)c2ccc3c(=O)n(Cc4ccc(Cl)cc4)c(=S)[nH]c3c2)CC1	H69AR inhibit 13 (no result: Jurkat tox 60K)
CCc1ccc2[nH]c(=O)c(CN(Cc3ccc4c(c3)OCO4)Cc3nnnn3C3CCCC3)cc2c1	H69AR inhibit 4.8
CCOc1ccccc1C(=O)N1CCC(n2nnc3cc(C)ccc32)CC1	none
COc1ccc(NC(=O)N(Cc2ccc3c(c2)OCO3)C2CC(=O)N(c3ccc(OC)cc3)C2=O)cc1 (stereo not drawn)	H69AR inhibit 39.6 (no result: Ecoli tolC, Jurkat tox 60K)
Cc1cccc(-n2nnc(C(=O)NC3CCCc4ccccc43)c2N)c1 (stereo not drawn)	H69AR inhibit 19.2
COc1ccc(Cn2c(-c3ccc(OC)cc3)nc3ccccc32)cc1	none (no result: Ecoli tolC, Jurkat tox 60K, E coli WT exp)
COc1ccc(CCNc2oc(COc3ccccc3F)nc2C#N)cc1	Ecoli tolC 88
O=C(c1cccc2ccccc12)N1CCC(N2CCN(c3ccccc3)CC2)CC1	none (no result: HUVEC inhibit, H69AR inhibit, Jurkat tox 60K, Lung fibro prol)
Cc1cc(C)n(-c2nc(SCCN(C)C)c3c4c(sc3n2)COC(C)(C)C4)n1	none (no result: HUVEC inhibit, Ecoli tolC, H69AR inhibit, Jurkat tox 60K, Lung fibro prol)
Cc1cc2oc(=O)cc(CN3CCCCC3C)c2c(C)c1Cl (stereo not drawn)	none

Screening results as filed in PubChem BioAssay.
